# From PubChem
# Mdm2-MdmX inh – human Mdm2/MdmX binding inhibition; O15151+Q00987; SaOS-2 split-luciferase Mdm2/MdmX complementation, luminescence; inhibition, % at 8 µM; actives 3% (n = 330,000);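 active = inhibition of at least 50% at 8 µM in the primary screen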
# Target sequence (O15151 whole entry, looked up): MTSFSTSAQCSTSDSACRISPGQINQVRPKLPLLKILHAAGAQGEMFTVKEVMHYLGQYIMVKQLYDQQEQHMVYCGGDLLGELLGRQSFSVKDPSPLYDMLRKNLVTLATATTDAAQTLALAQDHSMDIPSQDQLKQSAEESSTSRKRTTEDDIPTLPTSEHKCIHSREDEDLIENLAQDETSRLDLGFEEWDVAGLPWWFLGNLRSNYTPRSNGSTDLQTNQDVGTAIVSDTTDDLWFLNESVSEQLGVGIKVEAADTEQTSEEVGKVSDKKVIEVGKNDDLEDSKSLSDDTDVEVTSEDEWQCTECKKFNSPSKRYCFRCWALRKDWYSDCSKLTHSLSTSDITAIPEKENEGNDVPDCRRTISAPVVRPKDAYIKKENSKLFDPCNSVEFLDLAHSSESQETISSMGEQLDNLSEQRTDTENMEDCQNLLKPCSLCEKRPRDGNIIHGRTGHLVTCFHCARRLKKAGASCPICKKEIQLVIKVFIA
# Target sequence (Q00987 whole entry, looked up): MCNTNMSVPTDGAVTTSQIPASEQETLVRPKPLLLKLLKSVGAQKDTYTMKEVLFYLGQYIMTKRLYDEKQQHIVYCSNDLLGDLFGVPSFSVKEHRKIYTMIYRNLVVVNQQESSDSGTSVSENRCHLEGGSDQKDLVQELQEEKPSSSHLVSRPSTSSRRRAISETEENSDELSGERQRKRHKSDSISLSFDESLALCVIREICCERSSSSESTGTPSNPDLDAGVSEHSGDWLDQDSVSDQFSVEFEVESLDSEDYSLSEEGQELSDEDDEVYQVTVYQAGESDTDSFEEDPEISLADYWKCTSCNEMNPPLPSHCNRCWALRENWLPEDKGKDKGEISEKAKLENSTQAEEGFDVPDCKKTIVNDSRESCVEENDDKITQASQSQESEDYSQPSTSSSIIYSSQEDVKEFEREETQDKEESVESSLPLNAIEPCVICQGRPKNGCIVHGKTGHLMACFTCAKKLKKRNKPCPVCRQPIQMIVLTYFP
# CSC inhib – cancer stem cell inhibition. cancer stem cell-like cells viability, luminescence. actives 1.1% (n = 300,000). inhibition, % at 7.5 µM. AID 2717; in the data active = inhibition above about 75%; inconclusive = no clear call, values can overlap the other calls; tested in HMLE shEcad cells
# Beta cell apopt – blocks beta cell apoptosis; actives 0.8% (n = 300,000); protection from apoptosis, % (concentration not given with the values); INS-1E cytokine-induced death, ATP luminescence, 48 h; percent of positive-control rescue, neutral wells zero; AID 435005;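 active = Every replicate reaches about 75%, or at least half do and their mean reaches it too, limit read from the data; inconclusive = At least half of replicates reach the limit but their mean does not; inactive = Under half of replicates reach the limit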;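 note: 0% = cytokine-treated negative control wells and 100% = positive control rescue; higher means more ATP so stronger rescue from cytokine killing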
# T cruzi repl – T. cruzi replication inhibition | T. cruzi beta-gal in NIH3T3, luminescence, 90 h | inhibition, % (concentration not given with the values) | actives 1.4% (n = 300,000);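 active = mean inhibition across valid replicates above about 55%, limit read from the data; inconclusive = mean below that limit but half or more replicates reach it; inactive = mean below it, under half of replicates reach it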;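 note: signal also drops with host cell toxicity which is not excluded here; 0% = plate median of DMSO wells and 100% = zero luminescence signal; higher percent means less beta-gal luminescence so fewer parasites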
#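 System: mouse NIH/3T3 fibroblasts infected with β-gal-expressing T. cruzi Tulahuen C4 / Input: NIH/3T3 cells, 5,000 per well / Buffer or medium: Low-serum DMEM with 2% FBS / Probe or stimulus: 5000 reporter trypomastigotes per well / Schedule: ≥90 h infection period, 3 h prior cell attachment / Measured by: GalScreen luminescence, 60 min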
# UPR XBP1 act – adaptive UPR (XBP1) activation. CHO-XBP1 luciferase reporter, IRE1-XBP1 UPR activation, luminescence; percent of tunicamycin response, DMSO as zero. activation, % at 20 µM. actives 0.33% (n = 330,000). AID 463104;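 active = versus positive control, 20 µM dose yields 30% or more activation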;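 note: 100% = tunicamycin at 10 µg/mL and 0% = DMSO only wells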
#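 Material: CHO cell line with stable XBP1 luciferase reporter; schedule: 16-18 h cell attachment at 37 °C, then 6 h compound exposure; signal: glow luminescence from Steady-Glo reagent; medium: serum-containing F12 medium, 10% FBS; benchmarks: tunicamycin 10 µg/mL and vehicle-only wells; read-out: percent activation relative to tunicamycin reference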
# UPR CHOP act – apoptotic UPR (CHOP) activation. CHO-CHOP luciferase reporter, luminescence; percent of tunicamycin response over DMSO baseline. activation, % at 10 µM. actives 0.34% (n = 330,000);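 active = at 10 µM dose, activation of 40% or more, normalized to positive control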;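 note: 100% = tunicamycin at 10 µg/mL and 0% = DMSO alone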
#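 Dosing – one dose, 10 µM in 0.5% DMSO · System – CHO-CHOP cells, stable luciferase reporter of PERK-eIF2a-CHOP signalling · Input – 500 cells/well · Control set – tunicamycin 10 µg/mL final as positive, DMSO-only wells as negative · Timing – 6 h compound treatment, 37 °C · Measure – % activation vs tunicamycin · Technique – luminescence read with Steady-Glo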
# Mdm2-MdmX conf – human Mdm2/MdmX binding inhibition, confirmed; shares compounds with Mdm2-MdmX inh; luminescent assay; inhibition, % at 8 µM; actives 55% (n = 10,000); AID 489028; in the data active = inhibition above about 40%
# FLuc counter – counter-screen for Mdm2/MdmX inhibitors: full-length luciferase; SaOS-2 full-length luciferase counterscreen, luminescence; shares compounds with Mdm2-MdmX inh; actives 77% (n = 6,200); inhibition, % at 8 µM; AID 504607;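 active = mean inhibition at 8 µM reaching about 37%, which flags the compound as non-specific, limit read from the data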;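 note: p53-null SaOS-2 cells with luciferase driven by a doxycycline-inducible promoter; compound on cells about two nights before reading with doxycycline added after day one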
# The depositor's hits bear a star; ? = inconclusive; . = no result given. An excerpt weighted towards active compounds, which were near 5% of everything screened.
SMILES,Mdm2-MdmX inh,CSC inhib,Beta cell apopt,T cruzi repl,UPR XBP1 act,UPR CHOP act,Mdm2-MdmX conf,FLuc counter
O=C1CC(NS(=O)(=O)c2ccc([N+](=O)[O-])cc2)CN1c1ccc2c(c1)OCCO2 (stereo not drawn),14,-18,.,36,-2,-1,.,.
CCOc1ccc(CNC(=O)CN2C(=O)CSc3ccc(S(=O)(=O)N4CCOCC4)cc32)cc1OC,36,-6,2,6,-2,0,.,.
Cc1nn(C(C)(C)C)c(C)c1/C=N/OC(=O)Nc1ccc(Cl)cc1,95*,13,-3,9,-11,-10,93*,57*
N/C(=N\OC(=O)C12CC3CC(CC(C3)C1)C2)c1cccnc1,71*,38,1,18,0,4,2,.
Cn1nnnc1Sc1ncnc2scc(-c3cccc4ccccc34)c12,97*,.,-2,.,4,1,55*,22
COC(=O)CSc1nnc(CNS(=O)(=O)c2ccc(Cl)cc2)n1C,-34,.,0,9,-1,0,.,.
CC(=O)c1ccccc1NC(=O)COC(=O)CCC1CCCC1,26,-17,-4,.,2,0,.,.
COc1cccc(/C=N/Nc2ncnc3c2ncn3Cc2ccccc2)c1O,82*,-12,.,34,2,0,82*,63*
CC1(C)CC(=O)C2=C(C1)NC(=O)CC2c1cc(F)ccc1F (stereo not drawn),27,-5,-3,0,1,3,.,.
COc1ccc(-c2cc(C(=O)Nc3ccccc3N3CCOCC3)c3ccccc3n2)cc1OC,53*,40,15,16,13,-2,58*,75*
CC(=O)Nc1cc(C(=O)N(C)Cc2ccccc2)ccc1S(=O)(=O)c1ccc(C)cc1,-2,.,.,4,-2,2,.,.
O=C(COC(=O)c1cnc(Cl)c(Cl)c1)c1ccc(F)cc1,-3,-11,-8,.,4,2,.,.
CCOC(=O)C1=C(C)Nc2ccccc2N=C1NC(=O)c1oc2ccccc2c1COC,59*,16,-17,.,-4,2,50*,77*
C=CCc1cccc(/C=N/NC(=O)C(C)Nc2ccc(C)cc2)c1O (stereo not drawn),70*,50,72,49,0,-1,67*,42*
Cc1cc(C)n(-c2nc(NCCCN(C)C)c3c4c(sc3n2)CCCC4)n1,54*,2,36,41,5,1,30,.
N#C/C=C(/N)N1CCN(c2ccc(Cl)c(Cl)c2)CC1,36,21,-5,14,-4,-1,.,.
COc1ccccc1/C=C/C(=O)c1ccc(NC(C)=O)cc1,63*,60,-4,-1,-1,7,52*,59*
COc1ccc2nc(C)cc(Nc3ccc(N4CCN(C)CC4)cc3)c2c1,99*,22,73,45,1,2,90*,36*
Cc1cc(C)c2ccc(N)nc2c1O,83*,25,34,17,4,1,75*,41*
CCC(C)(C)c1ccc(OCCCC[n+]2cccc(C)c2C)c(C(C)(C)CC)c1,100*,135*,117*,10,23,19,98*,53*
COc1ccc(-c2ccc3c(c2)S(=O)(=O)c2cccc(C(=O)N4CCN(C5CCCCC5)CC4)c2C3=O)cc1OC,26,.,-2,.,-2,2,.,.
O=C(Cn1cnc2sc(-c3ccccc3)cc2c1=O)NCCc1ccccc1,93*,0,4,-5,0,-1,35,98*
Cc1cc(C)nc(NS(=O)(=O)c2ccc(NC(=O)CSc3ncn[nH]3)cc2)n1,11,7,1,-1,0,-1,.,.
Cc1ccc2sc(N(CCCN(C)C)C(=O)c3ccc(S(=O)(=O)N4CCc5ccccc5C4)cc3)nc2c1C,98*,15,.,48,12,13,75*,51*
COc1cccc(-c2nc(N3CC(C)CC(C)C3)c3ccccc3n2)c1O (stereo not drawn),61*,.,.,55*,46*,3,14,.
SMILES,Mdm2-MdmX inh,CSC inhib,Beta cell apopt,T cruzi repl,UPR XBP1 act,UPR CHOP act,Mdm2-MdmX conf,FLuc counter
O=C(Nc1cccc(NC(=O)c2cc([N+](=O)[O-])ccc2Cl)n1)c1cc([N+](=O)[O-])ccc1Cl,96*,67,104*,15,6,20,96*,50*
Cc1ccc(C(=O)O/N=C(\N)c2ccccn2)c(C)c1,99*,-3,-8,-5,-8,-10,98*,51*
CC(C)C(C)(C#N)NC(=O)CSc1nnc(C(F)(F)F)n1C (stereo not drawn),10,-3,-5,-5,-1,1,.,.
COCCn1c(C)cc(C2=NNC(=NC3CC3)SC2)c1C,95*,7,3,2,-7,-10,94*,53*
COc1cc(/C=C2\CC/C(=C\c3cc(OC)c(OC)c(OC)c3)C2=O)cc(OC)c1OC,32,4,8,35,-2,0,.,.
O=C(Cn1nc(-c2ccccc2)ccc1=O)Nc1ccc(NC(=O)c2ccccn2)cc1,83*,6,15,2,28,22,19,.
N/C(=N\OC(=O)N1CCOCC1)c1ccc(Br)cc1,100*,19,2,38,0,1,59*,134*
CCc1ccc2c(c1)Sc1ccccc1CC2N1CCN(C)CC1 (stereo not drawn),44,35,4,40,8,3,.,.
COC(=O)[C@H]1C[C@H]2[C@@H]3CC[C@H]4C[C@@H](OC)CC[C@]4(C)[C@H]3CC[C@]2(C)[C@@]2(CCCO2)O1,-16,.,.,.,-1,2,.,.
CN(Cc1ccccc1)S(=O)(=O)c1ccc(N2CCCC2=O)cc1,20,-12,-2,.,1,-1,.,.
CCC1=Nc2cc(C(=O)NCC3CCCO3)ccc2Sc2ccc(Br)cc21 (stereo not drawn),43,49,20,33,-2,0,.,.
COc1ccc2c(c1)c(C(C)=O)c(C)n2-c1ccc(C(C)=O)cc1,61*,.,.,1,-5,-2,61*,40*
CCC1(C)SC(N)=NN1C(C)=O (stereo not drawn),8,2,0,-9,2,3,.,.
Cc1ccc(C)c(NS(=O)(=O)c2ccc(-c3cnc(C4CC4)o3)cc2)c1,71*,75*,47,22,13,1,55*,81*
CCOc1cc(C=O)cc(Br)c1OCC(N)=O,5,18,0,-9,-2,1,.,.
C[C@@H]1[C@H]2[C@@H]3CC[C@@H](C3)[C@H]2CN[C@H]1c1cn(Cc2ccccc2)c2ccccc12,54*,.,.,.,3,2,31,.
